Experimental findings from ChEMBL document CHEMBL1131490, “1,4-Cyclohexanecarboxylates: potent and selective inhibitors of phosophodiesterase 4 for the treatment of asthma” (J Med Chem, 1998) are described below.

Molecules are shown by their SMILES.

One series addresses Phosphodiesterase 4 (Homo sapiens, UniProt P27815+Q08499+Q07343+Q08493). Nature of the series: Inhibition activity against human monocyte derived PDE4 catalytic activity (LPDE4). It is filed as protein assay.
Series [1] concerns Cavia porcellus. The experiment in a line: Antigen-induced bronchoconstriction in guinea pigs after iv administration 10 min pre-treatment. Type of series: functional. To be noted: read-out: ID50 (the source's name). Summed up: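 Anesthetized guinea pigs, compound given intravenously, with bronchoconstriction provoked by antigen challenge.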
The species named for the next series is Homo sapiens. The experiment in a line: (§1) Inhibition of lipopolysaccharide (LPS)-induced TNF alpha release by human monocytes. It is filed as functional.
The subject of series [2] is Canis familiaris. Nature of the series: Emetic effect in dogs by intravenous administration. It is filed as functional. The following applies: Canis lupus familiaris.
A further series is filed under the species Oryctolagus cuniculus. The experiment in a line: Stimulation of acid secretion from rabbit parietal glands. Type of series: functional.
For series [3], the species on record is Mus musculus. The experiment in a line: Reversal of reserpine-induced hypothermia in the mouse. It is filed as functional.
For series [4], the species on record is Mus musculus. The experiment in a line: Inhibition of lipopolysaccharide (LPS)-induced TNF alpha generation in mouse. To be noted: read-out: ID50 (the source's name). Type of series: functional. Summed up: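 Human monocytes adoptively transferred into mice, then LPS challenge. Compound dosed orally; human TNFα generation measured. ID50 taken from the mean response of three to eight animals.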

Series [5] deals with Mus musculus. The experiment in a line: Reversal of reserpine-induced hypothermia in the mouse on peroral administration. It is filed as functional. The following applies: po.
A short description of series [6]: as §1. Type of series: functional.
Series [7] relates to Cavia porcellus. Nature of the series: Antigen-induced bronchoconstriction in guinea pigs after peroral administration 1 hour pre-treatment. It is filed as functional. The following applies: po, read-out: ID50 (the source's name).
For series [8], the species on record is Canis familiaris. The experiment in a line: Emetic effect in dogs. It is filed as functional. The following applies: Canis lupus familiaris.
For series [9], the species on record is Mus musculus. Nature of the series: Reversal of reserpine-induced hypothermia in mouse by peroral dose. To be noted: po. It is filed as functional.
The nature of series [10]: The value for hypothermia against antigen provocation (po). To be noted: in vivo.

On Phosphodiesterase 4, `COc1ccc([C@@H]2CC(=O)N(Cc3ccc(N)cc3)C2)cc1OC1CCCC1` displayed an IC50 of 195 nM. Besides, in the series with Cavia porcellus [1], the ED50 was 10 mg/kg.

In the case of `COc1ccc([C@]2(C#N)CC[C@@H](C(=O)O)CC2)cc1OC1CCCC1` (stereo in doubt; 1) [CILOMILAST], inhibition in the series listed under Homo sapiens was half-maximal at 110 nM (IC50). Also, the ED50 in the series with Canis familiaris [2] came out at 4.6 mg/kg; in the series filed under Mus musculus [3] it was 2.3 mg/kg; in the series listed under Mus musculus [4], 4.9 mg/kg; in the series with Cavia porcellus [1], 1.8 mg/kg. Further, in the series listed under Oryctolagus cuniculus, a half-maximal response (EC50) required 800 nM.

In the case of `COc1ccc([C@@H]2CNC(=O)C2)cc1OC1CCCC1` [(-)-ROLIPRAM], the ED50 with Mus musculus [5] came out at 0.2 mg/kg; in the series listed under Mus musculus [4], 5.1 mg/kg; with Cavia porcellus [7], 2 mg/kg; in the series filed under Canis familiaris [8] it was 0.04 mg/kg; in the series with Cavia porcellus [1] it was 0.2 mg/kg. Also, in series [6], the IC50 was 70 nM. Further, in the series filed under Oryctolagus cuniculus, the EC50 is 4 nM.

`COc1ccc(C2(CO)CCC(=O)CC2)cc1OC1CCCC1` yielded an IC50 at Phosphodiesterase 4 of 2500 nM.

On Phosphodiesterase 4, `COc1ccc(C2(C(N)=O)CCC(=O)CC2)cc1OC1CCCC1` registered an IC50 of 320 nM.

In the case of `COc1ccc(C2CCC(C(=O)O)CC2)cc1OC1CCCC1` (stereo not given), the half-inhibitory concentration (IC50) against Phosphodiesterase 4 is 1200 nM.

At Phosphodiesterase 4, `COc1ccc(C2(CF)CCC(=O)CC2)cc1OC1CCCC1` registered an IC50 of 1180 nM.

Turning to `COc1ccc(C2(C#N)CCC(c3nnn[nH]3)CC2)cc1OC1CCCC1` (stereo not given), the IC50 on Phosphodiesterase 4 was found to be 740 nM.

Compound `COc1ccc(C2CCC(=O)C2)cc1OC1CCCC1` (stereo not given) registered an IC50 against Phosphodiesterase 4 of 500 nM.

With `COc1ccc(C2(C=O)CCC(=O)CC2)cc1OC1CCCC1`, the IC50 against Phosphodiesterase 4 came out at 340 nM.

As for `COc1ccc(C2(C#N)CCC(=O)CC2)cc1OC1CCCC1`, at Phosphodiesterase 4, the IC50 is reported as 44 nM.

Turning to `COc1ccc(C2CC(=O)N(Cc3ccc(N)cc3)C2)cc1OC1CCCC1` (stereo not given), the IC50 against Phosphodiesterase 4 came out at 52 nM. Also, the ED50 with Cavia porcellus [1] is 0.5 mg/kg.

For the compound `COc1ccc(C2CCC(=O)CC2)cc1OC1CCCC1`, the IC50 against Phosphodiesterase 4 amounted to 120 nM.

Take `COc1ccc([C@H]2CNC(=O)C2)cc1OC1CCCC1` [S-ROLIPRAM]: the ED50 is greater than 10 mg/kg in the series listed under Mus musculus [9], 2 mg/kg in the series on Cavia porcellus [7] and 0.2 mg/kg in the series with Cavia porcellus [1].

Compound `C#CC1(c2ccc(OC)c(OC3CCCC3)c2)CCC(=O)CC1` displayed an IC50 against Phosphodiesterase 4 of 80 nM.

Consider `COc1ccc(C2CCC(C(=O)O)C2)cc1OC1CCCC1` (stereo not given), for which the ED50 with Mus musculus [5] worked out at 0.5 mg/kg; with Cavia porcellus [7], 3 mg/kg; in the series with Cavia porcellus [1] it was 0.5 mg/kg. Moreover, the selectivity ratio in [10] worked out at 0.17. At Phosphodiesterase 4, the IC50 is 1200 nM.

By IC50 is commonly meant the point on the concentration scale where inhibition reaches its midpoint. A lower IC50 goes with greater potency. A word on the EC50: it is the concentration that produces a half-maximal response. A lower EC50 goes with greater potency.
